Results reported in ChEMBL document CHEMBL1133481, “Resistance-modifying agents. 8. Inhibition of O(6)-alkylguanine-DNA alkyltransferase by O(6)-alkenyl-, O(6)-cycloalkenyl-, and O(6)-(2-oxoalkyl)guanines and potentiation of temozolomide cytotoxicity in vitro by O(6)-(1-cyclopentenylmethyl)guanine” (J Med Chem, 2000).
Numbering of substitutions follows the chain as printed. Several values for one entry are separate records, joined by “and”; a condition that tells them apart may be missing. Equal entries are not always repeated.

How the values were obtained:
[1] = target: T1, Methylated-DNA--protein-cysteine methyltransferase (Homo sapiens, UniProt P16455); test: concentration required to reduce AGT activity to 50% of control rate in HT-29 cell extract.; type: cell-based
T1 sequence (P16455 whole entry): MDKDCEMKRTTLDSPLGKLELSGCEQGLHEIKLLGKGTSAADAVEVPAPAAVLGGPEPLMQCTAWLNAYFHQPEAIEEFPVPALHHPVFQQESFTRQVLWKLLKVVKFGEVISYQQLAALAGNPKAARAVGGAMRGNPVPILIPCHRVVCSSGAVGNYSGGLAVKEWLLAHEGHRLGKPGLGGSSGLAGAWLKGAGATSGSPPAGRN
Outline: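 HT29 cell extract AGT assay; IC50 is the inhibitor concentration reducing AGT activity to 50% of the control rate.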

[2] = target: T2, Methylated-DNA--protein-cysteine methyltransferase (Homo sapiens) (UniProt P16455); test: Percent AGT inactivation in HT-29 cell extract at 1 mM; type: cell-based
T2 sequence (whole entry): T1 sequence (P16455 whole entry)

[3] = target: T1, Methylated-DNA--protein-cysteine methyltransferase; test: Inhibition of AGT activity to 50% of control rate in HT-29 cell extract; type: cell-free
[4] = target: T2, Methylated-DNA--protein-cysteine methyltransferase (Homo sapiens); test: Percent of AGT inactivation in HT-29 cell extract at 1 mM concentration.
[5] = target: T1, Methylated-DNA--protein-cysteine methyltransferase; test: (§1) concentration required to reduce AGT activity to 50% of control rate in intact HT-29 human colorectal carcinoma cells.; type: cell-based
Outline: (§2)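 HT29 cells were grown 3 days in EMEM with 10% FCS, then exposed for 4 h to inactivator in serum-free EMEM (DMSO final 1% or 0.1%). Cells were trypsinized, washed and counted by trypan blue; pellets of 10⁷ cells were homogenized in Tris-HCl pH 8.3 buffer with EDTA, DTT and 200 mM NaCl. AGT activity was assayed in the extracts, and the concentration depleting whole-cell AGT activity by 50% was calculated.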

[6] = target: T2, Methylated-DNA--protein-cysteine methyltransferase (Homo sapiens); test: Compound was evaluated for inactivation of 156A mutant AGT
Outline: (§3)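 Recombinant wild-type or mutant (P140K, Y158H, G160R, G156A) AGT, made in E. coli with an N-terminal His6 tag and purified by metal affinity, was preincubated with inhibitor for 30 min at 37 °C in 50 mM Tris-HCl pH 7.5, 0.1 mM EDTA, 5 mM DTT and hemocyanin. Residual activity was measured over a further 30 min with methylated DNA substrate. ED50 was read from a plot of % activity lost against inhibitor amount, with a maximum of […] inhibitor.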

[7] = system: T3, Methylated-DNA--protein-cysteine methyltransferase (Homo sapiens), P16455 [G160R]; test: Compound was evaluated for inactivation of G160R mutant AGT; outline: as §3
T3 sequence (whole entry): T1 sequence (P16455 whole entry) with G160R

[8] = system: T4, Methylated-DNA--protein-cysteine methyltransferase (Homo sapiens), P16455 [P140K]; test: Compound was evaluated for inactivation of P140K mutant AGT; outline: as §3
T4 sequence (whole entry): T1 sequence (P16455 whole entry) with P140K

[9] = target: T2, Methylated-DNA--protein-cysteine methyltransferase (Homo sapiens); test: Compound was evaluated for inactivation of Wild type AGT; outline: as §3
[10] = system: T5, Methylated-DNA--protein-cysteine methyltransferase (Homo sapiens), P16455 [Y158H]; test: Compound was evaluated for inactivation of Y158H mutant AGT; outline: as §3
T5 sequence (whole entry): T1 sequence (P16455 whole entry) with Y158H

[11] = system: COLO 205; test: Cytotoxicity of compound in COLO 205 cell line; type: functional, cell-based; details: Homo sapiens
Outline: (§4)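 Colony-forming assay: exponentially growing cells were preincubated 1 h with 10 µM AGT inactivator (0.1% DMSO), then given temozolomide 0–1000 µM final (1% DMSO) for 4 h at 37 °C. Cells were then plated: HT29 on plastic, Colo205 in 0.15% agarose, with inactivator kept at 10 µM. After about 2 weeks, colonies were stained (crystal violet for HT29, MTT for Colo205) and counted. Temozolomide IC50 is mean ± SD of 3 independent experiments.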

[12] = system: COLO 205; test: Level of AGT activity in COLO 205 cell line; type: functional, cell-based; details: Homo sapiens
[13] = system: HT-29; test: Level of AGT activity in HT-29 cell line; type: functional, cell-based; details: Homo sapiens
[14] = system: HT-29; test: Cytotoxicity of compound in HT-29 cell line; type: functional, cell-based; details: Homo sapiens; outline: as §4
[15] = target: T1, Methylated-DNA--protein-cysteine methyltransferase; test: concentration required to reduce AGT activity to 50% of control rate in intact HT-29 human colorectal carcinoma cells; type: cell-based; outline: as §2
[16] = target: T1, Methylated-DNA--protein-cysteine methyltransferase; test: as §1; type: cell-based; outline: as §2; remark: listed apart in the source
[17] = system: T3, Methylated-DNA--protein-cysteine methyltransferase (Homo sapiens), P16455 [G160R]
[18] = system: T4, Methylated-DNA--protein-cysteine methyltransferase (Homo sapiens), P16455 [P140K]

CCCOc1nc(N)nc2nc[nH]c12
IC50 [1]: > 1000 µM

Nc1nc(OCC(=O)c2ccccc2)c2[nH]cnc2n1
IC50 [1]: > 1000 µM | Inactivation [2]: 0%

CCCCCCCOc1nc(N)nc2[nH]cnc12
IC50 [3]: > 100 µM | Inactivation [2]: 10%

C=C(COc1nc(N)nc2[nH]cnc12)C(C)C
IC50 [1]: > 1000 µM | Inactivation [4]: 22%

CCCOc1nc(N)nc2[nH]cnc12
Inactivation [4]: 24%

C=C(CC)COc1nc(N)nc2[nH]cnc12
IC50 [3]: 16 µM

C=C(COc1nc(N)nc2nc[nH]c12)c1ccccc1
IC50 [3]: 77 µM | IC50 [5]: 37.5 µM and 39.6 µM

CCCCOc1nc(N)nc2[nH]cnc12
IC50 [3]: 493 µM

CCOC(C)(COc1nc(N)nc2[nH]cnc12)OCC
IC50 [3]: > 1000 µM | Inactivation [2]: 0%

CCCCCOc1nc(N)nc2[nH]cnc12
IC50 [3]: 1010 µM

C=C(C)[C@H]1CC=C(COc2nc(N)nc3[nH]cnc23)CC1
IC50 [3]: 2.6 µM

Nc1nc(OCC2CC=CCC2)c2[nH]cnc2n1 (stereo not drawn)
IC50 [1]: > 1000 µM | Inactivation [4]: 32%

CC/C=C\CCOc1[nH]c(N)nc2ncnc1-2
IC50 [1]: > 1000 µM | Inactivation [4]: 32%

CC/C=C/CCOc1nc(N)nc2[nH]cnc12
Inactivation [2]: 88%

Nc1nc(OCC2=CCCC2)c2nc[nH]c2n1
ED50 [6]: 113 µM | ED50 [7]: 13 µM | ED50 [8]: > 1500 µM | ED50 [9]: 0.3 µM | ED50 [10]: 1500 µM

Nc1nc(OCC2=CCCCC2)c2[nH]cnc2n1
IC50 [3]: 1.6 µM

CCC(COc1nc(N)nc2[nH]cnc12)(OC)OC
IC50 [3]: > 1000 µM | Inactivation [2]: 0%

C=CCCCCOc1nc(N)nc2[nH]cnc12
Inactivation [2]: 65%

CCOc1nc(N)nc2[nH]cnc12
Inactivation [2]: 0%

Cn1nnc2c(C(N)=O)ncn2c1=O [TEMOZOLOMIDE]
IC50 [11]: 343 µM | Level [12]: 1160 fM/mg | Level [13]: 908 fM/mg | IC50 [14]: 951 µM

Nc1nc(OCC2=CCCC2)c2[nH]cnc2n1
IC50 [3]: 0.39 µM | IC50 [15]: 0.2 µM

Nc1nc(OCC2CCC2)c2[nH]cnc2n1
IC50 [1]: > 1000 µM | Inactivation [4]: 34%

Nc1nc(OCC2=CCC2)c2[nH]cnc2n1
IC50 [3]: 0.55 µM

C=C(C)COc1nc(N)nc2nc[nH]c12
IC50 [3]: 25 µM | IC50 [5]: 13.5 µM and 9.9 µM

COc1nc(N)nc2nc[nH]c12 [METHYLGUANINE]
IC50 [3]: 428 µM | IC50 [15]: 248 µM

CC(C)C1(COc2nc(N)nc3[nH]cnc23)OCCO1
Inactivation [2]: 54%

COC(COc1[nH]c(N)nc2ncnc1-2)(OC)c1ccccc1
Inactivation [2]: 0%

CC(C)C(=O)COc1nc(N)nc2nc[nH]c12
IC50 [1]: > 1000 µM | Inactivation [4]: 31%

Nc1nc(OCC2CCCC2)c2nc[nH]c2n1
IC50 [1]: > 1000 µM | Inactivation [4]: 0%

CC1(C)OCC(COc2nc(N)nc3[nH]cnc23)O1 (stereo not drawn)
IC50 [3]: > 1000 µM | Inactivation [2]: 0%

Nc1nc(OCCc2ccccc2)c2nc[nH]c2n1
IC50 [3]: 548 µM

CC(C)CCOc1nc(N)nc2[nH]cnc12
Inactivation [4]: 24%

Nc1nc(Oc2cccs2)c2[nH]cnc2n1
IC50 [3]: 0.003 µM

CC(=O)COc1nc(N)nc2[nH]cnc12
IC50 [3]: 192 µM | IC50 [5]: 95 µM and 119 µM

CCOc1nc(N)nc2nc[nH]c12
IC50 [3]: > 1000 µM

Nc1nc(OCC2CCCCC2)c2nc[nH]c2n1
IC50 [1]: > 1000 µM | Inactivation [2]: 0%

C=CCOc1nc(N)nc2nc[nH]c12
IC50 [16]: 5.1 µM | IC50 [3]: 8.5 µM | IC50 [5]: 2.7 µM

Nc1nc(OCc2ccccc2)c2nc[nH]c2n1
ED50 [6]: 60 µM | ED50 [10]: 620 µM | ED50 [17]: 4.7 µM | ED50 [18]: > 1500 µM

CCC(=O)COc1nc(N)nc2nc[nH]c12
IC50 [3]: 151 µM | IC50 [5]: 94.5 µM and 93.2 µM

Cn1nnc2c(C(N)=O)ncn2c1=O.Nc1nc(OCc2ccccc2)c2[nH]cnc2n1
IC50 [11]: 14 µM | IC50 [14]: 86 µM

Cn1nnc2c(C(N)=O)ncn2c1=O.Nc1nc(OCC2=CCCC2)c2[nH]cnc2n1
IC50 [11]: 36 µM | IC50 [14]: 299 µM

C#CCOc1nc(N)nc2nc[nH]c12
IC50 [3]: 20 µM | IC50 [5]: 11.5 µM and 11.9 µM

COC(COc1nc(N)nc2nc[nH]c12)(OC)c1ccccc1
IC50 [3]: > 1000 µM

CCCCCCOc1[nH]c(N)nc2ncnc1-2
IC50 [3]: 554 µM

CC(C)CCOc1nc(N)nc2nc[nH]c12
IC50 [1]: > 1000 µM
